These results are taken from ChEMBL document CHEMBL1122912, “Synthesis and antitumor activity of structural analogues of the anticancer benzophenanthridine alkaloid fagaronine chloride” (1985).

Assay [1] deals with Mus musculus. Nature of the assay: Compound was evaluated for the anticancer activity against P388 lymphocytic leukemia in vivo in mouse at a dosage of 25 mg/kg and the weight difference was measured. Format: functional.
Assay [2] deals with Mus musculus. Nature of the assay: Compound was evaluated for the anticancer activity against P388 lymphocytic leukemia in vivo in mouse at a dosage of 100 mg/kg and the weight difference was measured. Format: functional.
The subject of assay [3] is Mus musculus. Nature of the assay: Compound was evaluated for the anticancer activity against P388 lymphocytic leukemia in vivo in mouse at a dosage of 50 mg/kg. The survivals were reported. Format: functional.
Assay [4] deals with Mus musculus. Nature of the assay: Compound was evaluated for the anticancer activity against P388 lymphocytic leukemia in vivo in mouse at a dosage of 25 mg/kg. The survivals were reported. Format: functional.
The test system of assay [5] is Mus musculus. Nature of the assay: Compound was evaluated for the anticancer activity against P388 lymphocytic leukemia in vivo in mouse at a dosage of 200 mg/kg and the weight difference was measured. Format: functional.
Assay [6] relates to Mus musculus. Nature of the assay: Compound was evaluated for the anticancer activity against P388 lymphocytic leukemia in vivo in mouse at a dosage of 200 mg/kg, survivals were reported. Format: functional.
In assay [7] the test system is Mus musculus. Nature of the assay: Compound was evaluated for the anticancer activity against P388 lymphocytic leukemia in vivo in mouse at a dosage of 100 mg/kg and percent treated/control was reported. Format: functional.
The test system of assay [8] is Mus musculus. Nature of the assay: Compound was evaluated for the anticancer activity against P388 lymphocytic leukemia in vivo in mouse at a dosage of 200 mg/kg and percent treated/control was reported. Format: functional.
In assay [9] the test system is Mus musculus. Nature of the assay: Compound was evaluated for the anticancer activity against P388 lymphocytic leukemia in vivo in mouse at a dosage of 50 mg/kg and the weight difference was measured. Format: functional.
In assay [10] the test system is Mus musculus. Nature of the assay: Compound was evaluated for the anticancer activity against P388 lymphocytic leukemia in vivo in mouse at a dosage of 100 mg/kg. Format: functional.
Assay [11] relates to Mus musculus. Nature of the assay: Compound was evaluated for the anticancer activity against P388 lymphocytic leukemia in vivo in mouse at a dosage of 25 mg/kg and percent treated/control was reported. Format: functional.
A short description of assay [12]: Compound was evaluated for its cytotoxic activity in vitro KB cell culture system derived from human epidermoid carcinoma. Format: functional. The settings on record: read-out: ED50 (the source's name).
For assay [13], the system named is Mus musculus. Nature of the assay: Compound was evaluated for the anticancer activity against P388 lymphocytic leukemia in vivo in mouse at a dosage of 50 mg/kg and percent treated/control was reported. Format: functional.
Assay [14] in a line: Compound was evaluated for its cytotoxic activity in vitro KB cell culture system. Format: functional. The settings on record: Homo sapiens, read-out: ED50 (the source's name). In a few lines: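 Cytotoxicity was measured in cultured KB human cancer cells and reported as ED50 values.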
The subject of assay [15] is Mus musculus. Nature of the assay: Compound was evaluated for the anticancer activity against P388 lymphocytic leukemia in vivo in mouse at a dosage of 12.5 mg/kg. The survivals were reported. Format: functional.
Assay [16] relates to Mus musculus. Nature of the assay: Compound was evaluated for the anticancer activity against P388 lymphocytic leukemia in vivo in mouse at a dosage of 12.5 mg/kg and percent treated/control was reported. Format: functional.
Assay [17] deals with Mus musculus. Nature of the assay: Compound was evaluated for the anticancer activity against P388 lymphocytic leukemia in vivo in mouse at a dosage of 12.5 mg/kg and the weight difference was measured. Format: functional.
The subject of assay [18] is Mus musculus. Nature of the assay: Compound was evaluated for the anticancer activity against P388 lymphocytic leukemia in vivo in mouse at a dosage of 50 mg/kg, survivals were reported. Format: functional.
Assay [19] relates to Mus musculus. Nature of the assay: Compound was evaluated for the anticancer activity against P388 lymphocytic leukemia in vivo in mouse at a dosage of 400 mg/kg and the weight difference was measured. Format: functional.
Assay [20] relates to Mus musculus. Nature of the assay: Compound was evaluated for the anticancer activity against P388 lymphocytic leukemia in vivo in mouse at a dosage of 100 mg/kg. The survivals were reported. Format: functional.
Assay [21] deals with Mus musculus. Nature of the assay: Compound was evaluated for the anticancer activity against P388 lymphocytic leukemia in vivo in mouse at a dosage of 400 mg/kg. The survivals were reported. Format: functional.
The subject of assay [22] is Mus musculus. Nature of the assay: Compound was evaluated for the anticancer activity against P388 lymphocytic leukemia in vivo in mouse at a dosage of 200 mg/kg. The survivals were reported. Format: functional.
Assay [23] has as its system Mus musculus. Nature of the assay: Compound was evaluated for the anticancer activity against P388 lymphocytic leukemia in vivo in mouse at a dosage of 400 mg/kg and percent treated/control was reported. Format: functional.
Assay [24] has as its system Mus musculus. Nature of the assay: Compound was evaluated for the anticancer activity against M5076 sarcoma in vivo in mouse at a dosage of 25 mg/kg and percent treated/control was reported. Format: functional.
Assay [25] concerns Mus musculus. Nature of the assay: Compound was evaluated for the anticancer activity against M5076 sarcoma in vivo in mouse at a dosage of 50 mg/kg and percent treated/control was reported. Format: functional.
For assay [26], the system named is Mus musculus. Nature of the assay: Compound was evaluated for the anticancer activity against M5076 sarcoma in vivo in mouse at a dosage of 100 mg/kg and percent treated/control was reported. Format: functional.
Assay [27] deals with Mus musculus. Nature of the assay: Compound was evaluated for the anticancer activity against M5076 sarcoma in vivo in mouse at a dosage of 25 mg/kg and the weight difference was measured. Format: functional.
Assay [28] has as its system Mus musculus. Nature of the assay: Compound was evaluated for the anticancer activity against M5076 sarcoma in mouse at a dosage of 400 mg/kg, survivals were reported. Format: functional.
The subject of assay [29] is Mus musculus. Nature of the assay: Compound was evaluated for the anticancer activity against M5076 sarcoma in vivo in mouse at a dosage of 12.5 mg/kg and percent treated/control was reported. Format: functional.
For assay [30], the system named is Mus musculus. Nature of the assay: Compound was evaluated for the anticancer activity against M5076 sarcoma in vivo in mouse at a dosage of 100 mg/kg and the weight difference was measured. Format: functional.
The subject of assay [31] is Mus musculus. Nature of the assay: Compound was evaluated for the anticancer activity against M5076 sarcoma in vivo in mouse at a dosage of 12.5 mg/kg. Format: functional.
Assay [32] deals with Mus musculus. Nature of the assay: Compound was evaluated for the anticancer activity against M5076 sarcoma in vivo in mouse at a dosage of 12.5 mg/kg, survivals were reported. Format: functional.
For assay [33], the system named is Mus musculus. Nature of the assay: Compound was evaluated for the anticancer activity against M5076 sarcoma in vivo in mouse at a dosage of 100 mg/kg, survivals were reported. Format: functional.
The test system of assay [34] is Mus musculus. Nature of the assay: Compound was evaluated for the anticancer activity against M5076 sarcoma in vivo in mouse at a dosage of 6.25 mg/kg and percent treated/control was reported. Format: functional.
The subject of assay [35] is Mus musculus. Nature of the assay: Compound was evaluated for the anticancer activity against M5076 sarcoma in vivo in mouse at a dosage of 200 mg/kg, survivals were reported. Format: functional.
For assay [36], the system named is Mus musculus. Nature of the assay: Compound was evaluated for the anticancer activity against M5076 sarcoma in vivo in mouse at a dosage of 6.25 mg/kg, survivals were reported. Format: functional.
The test system of assay [37] is Mus musculus. Nature of the assay: Compound was evaluated for the anticancer activity against M5076 sarcoma in vivo in mouse at a dosage of 25 mg/kg, survivals were reported. Format: functional.
For assay [38], the system named is Mus musculus. Nature of the assay: Compound was evaluated for the anticancer activity against M5076 sarcoma in vivo in mouse at a dosage of 50 mg/kg, survivals were reported. Format: functional.
Assay [39] relates to Mus musculus. Nature of the assay: Compound was evaluated for the anticancer activity against M5076 sarcoma in vivo in mouse at a dosage of 200 mg/kg and the weight difference was measured. Format: functional.
The test system of assay [40] is Mus musculus. Nature of the assay: Compound was evaluated for the anticancer activity against M5076 sarcoma in vivo in mouse at a dosage of 6.25 mg/kg and the weight difference was measured. Format: functional.
For assay [41], the system named is Mus musculus. Nature of the assay: Compound was evaluated for the anticancer activity against M5076 sarcoma in vivo in mouse at a dosage of 50 mg/kg and the weight difference was measured. Format: functional.
The test system of the next assay is L1210. Nature of the assay: Activity against L1210 was reported. Format: functional, Mus musculus.

As to `COc1cc2c[n+](C)c3c(c2cc1OC)Cc1cc(OS(C)(=O)=O)c(OC)cc1-3.[Cl-]`, the Weight difference was -1.3 in the assay with Mus musculus [1], -2.1 in the assay with Mus musculus [2], -3.6 in the assay on Mus musculus [5] and -0.6 in the assay with Mus musculus [9]. The Survival in the assay with Mus musculus [3] worked out at 6; in the assay with Mus musculus [4], 6; in the assay on Mus musculus [6], 5; in the assay on Mus musculus [10], 6. Moreover, the T/C was 137% with Mus musculus [7], 145% in the assay with Mus musculus [8], 128% with Mus musculus [11] and 136% in the assay with Mus musculus [13]. In addition, the EC50 in assay [12] is 0.01 µg/mL.

For the molecule `COc1cc2c[n+](C)c3c(c2cc1OC)Cc1c-3ccc(OS(C)(=O)=O)c1OC.[Cl-]`, the EC50 in [12] was 0.1 µg/mL.

On to `COc1cc2cc(-c3ccc4c(c3)OCO4)[n+](C)cc2cc1OC.[Cl-]`, for which the EC50 in [14] is 0.005 µg/mL.

Take `COc1cc2cc(-c3ccc(OC(C)C)c(OC)c3)[n+](C)cc2cc1OC.[Cl-]`: the EC50 in assay [12] is > 100 µg/mL.

Turning to `COc1cc2c(cc1O)Cc1c-2[n+](C)cc2cc(OC)c(OC)cc12.[Cl-]`, the Weight difference in the assay on Mus musculus [1] is -0.1; with Mus musculus [17] it was 0.1; in the assay on Mus musculus [9], -0.4. Further, the Survival in the assay with Mus musculus [15] was 5; with Mus musculus [4], 6; with Mus musculus [18], 6. Further, the T/C with Mus musculus [16] is given as 130%; in the assay with Mus musculus [11], 138%; in the assay on Mus musculus [13], 149%. In addition, in [12], the EC50 came out at 0.03 µg/mL.

Turning to `COc1cc2c[n+](C)c3c(c2cc1OC)Cc1c-3ccc(O)c1OC.[Cl-]`, the figures for the Weight change in the assay with Mus musculus [2], with Mus musculus [5] and with Mus musculus [19] were 0.2, -0.2 and -1.5, respectively. In addition, the values for the T/C with Mus musculus [7], in the assay on Mus musculus [8] and with Mus musculus [23] were 116%, 134% and 137%, respectively. The Survival with Mus musculus [20], with Mus musculus [21] and with Mus musculus [22] was 6 throughout. For the same molecule, the EC50 in [12] is 0.4 µg/mL.

As to `COc1cc2c[n+](C)c3c(c2cc1OC)Cc1cc2c(cc1-3)OCO2.[Cl-]`, the T/C in the assay on Mus musculus [24] was 113%; in the assay on Mus musculus [25], 107%; with Mus musculus [26], 137%; with Mus musculus [29], 109%; in the assay on Mus musculus [34] it was 115%. For the same molecule, the Weight difference in the assay with Mus musculus [27] was -0.3; in the assay on Mus musculus [30], -4.4; in the assay with Mus musculus [31], -0.2; in the assay on Mus musculus [39] it was -7.2; with Mus musculus [40], -0.8; in the assay on Mus musculus [41], -2. The Survival in the assay on Mus musculus [28] was determined as 0; with Mus musculus [32] it was 10; in the assay on Mus musculus [33] it was 9; with Mus musculus [35], 6; with Mus musculus [36], 10; in the assay with Mus musculus [37] it was 10. In the assay on Mus musculus [38], this molecule showed a Survival of 9.

In turn, `COc1cc2c[n+](C)c3c4cc5c(cc4ccc3c2cc1OC)OCO5.[Cl-]` [NITIDINE CHLORIDE] gave a T/C in the assay with L1210 of 136.
